Measurements from ChEMBL document CHEMBL1152646, “Synthesis, molecular docking and biological evaluation of metronidazole derivatives as potent Helicobacter pylori urease inhibitors” (Bioorg Med Chem, 2009).
Calls of active or inactive are those of the source. The calls are words filed in the database; no cut-off is given here.

Legend:
[1] = target: Urease subunit alpha/Urease subunit beta (Helicobacter pylori (strain ATCC 700392 / 26695) (Campylobacterpylori)) (UniProt P69996+P14916); experiment: Inhibition of Helicobacter pylori ATCC 43504 urease assessed as ammonia production at 1 mM after 3 hrs by indophenol method
Outline: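 Crude urease from H. pylori ATCC 43504 grown 24 h at 37 °C microaerobically in brucella broth with 10% heat-inactivated horse serum; cells PBS-washed, stored at -80 °C, sonicated 60 s in water with protease inhibitors, extract mixed 1:1 with glycerol. Enzyme (4 U) preincubated 3 h at room temperature with compound; ammonia measured by indophenol method; percent inhibition.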

[2] = target: Urease subunit alpha/Urease subunit beta (Helicobacter pylori (strain ATCC 700392 / 26695) (Campylobacterpylori), UniProt P69996); experiment: Inhibition of Helicobacter pylori ATCC 43504 urease assessed as ammonia production after 3 hrs by indophenol method
Outline: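 Crude urease came from H. pylori grown 24 h at 37 °C, microaerobic, in brucella broth with 10% heat-inactivated horse serum. Cells were PBS-washed, frozen at -80 °C, sonicated 60 s in water with protease inhibitors, and mixed 1:1 with glycerol. Enzyme (4 U) and compound were preincubated at room temperature. Percent inhibition was screened at 1 mM; IC50 came from dose–response curves (≥3 experiments, mean S.D.).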

Sequence of Urease subunit alpha/Urease subunit beta (Helicobacter pylori (strain ATCC 700392 / 26695) (Campylobacterpylori)) (P14916 whole entry, looked up): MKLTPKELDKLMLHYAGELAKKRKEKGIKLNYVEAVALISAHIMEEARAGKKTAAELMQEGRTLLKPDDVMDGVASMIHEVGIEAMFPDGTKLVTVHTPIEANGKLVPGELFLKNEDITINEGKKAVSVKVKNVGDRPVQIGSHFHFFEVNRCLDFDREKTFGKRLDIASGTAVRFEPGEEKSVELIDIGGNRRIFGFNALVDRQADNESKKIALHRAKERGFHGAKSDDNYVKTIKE
Sequence of Urease subunit alpha/Urease subunit beta (Helicobacter pylori (strain ATCC 700392 / 26695) (Campylobacterpylori)) (P69996 whole entry, looked up): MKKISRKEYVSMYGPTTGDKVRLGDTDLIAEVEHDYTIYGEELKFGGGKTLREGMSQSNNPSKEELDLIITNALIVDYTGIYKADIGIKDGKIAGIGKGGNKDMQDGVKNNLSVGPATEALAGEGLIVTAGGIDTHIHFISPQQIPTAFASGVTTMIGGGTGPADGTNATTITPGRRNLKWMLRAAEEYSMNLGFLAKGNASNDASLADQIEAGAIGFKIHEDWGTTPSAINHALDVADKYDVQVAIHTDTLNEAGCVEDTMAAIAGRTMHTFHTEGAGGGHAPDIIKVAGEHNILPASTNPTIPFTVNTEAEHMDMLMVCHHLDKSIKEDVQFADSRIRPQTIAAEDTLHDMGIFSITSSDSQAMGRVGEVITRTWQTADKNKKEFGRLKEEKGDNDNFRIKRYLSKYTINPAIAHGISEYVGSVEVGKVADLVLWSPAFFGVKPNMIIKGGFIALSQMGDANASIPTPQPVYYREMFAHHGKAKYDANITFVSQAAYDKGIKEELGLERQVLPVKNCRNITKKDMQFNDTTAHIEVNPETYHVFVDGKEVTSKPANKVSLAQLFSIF
Sequence of Urease subunit alpha/Urease subunit beta (P69996 whole entry): as the sequence (P69996 whole entry, looked up) above
Sequence of Urease subunit alpha/Urease subunit beta (P14916 whole entry, further chain): as the sequence (P14916 whole entry, looked up) above

Q: How did the inhibition [1] turn out when `Cc1ncc([N+](=O)[O-])n1CCOc1cc(N)ccc1C(=O)O` was run?
A: 38.3%

Q: Which inhibition [1] does the source give for `Cc1ncc([N+](=O)[O-])n1CCOc1c(Br)cc(Br)cc1C(=O)O` here?
A: 56.1%

Q: How did the inhibition [1] turn out when `Cc1ncc([N+](=O)[O-])n1CCO` was run?
A: inactive

Q: Which inhibition [1] does the source give for `Cc1ncc([N+](=O)[O-])n1CCOc1c(Cl)cc(Cl)cc1C(=O)O` here?
A: 56.8%

Q: `Cc1cccc(C(=O)OCCn2c([N+](=O)[O-])cnc2C)c1OCCn1c([N+](=O)[O-])cnc1C` was tested. Which inhibition [1] did it give?
A: 42.1%

Q: With `Cc1ncc([N+](=O)[O-])n1CCOc1c(I)cc(I)cc1C(=O)O` as the compound, how does the inhibition [1] read?
A: 53.9%

Q: With `Cc1ncc([N+](=O)[O-])n1CCOC(=O)c1cc(Cl)ccc1OCCn1c([N+](=O)[O-])cnc1C` as the compound, how does the IC50 [2] read?
A: 12 µM

Q: What about the inhibition [1] of the same compound?
A: 95.3%

Q: `Cc1ccc(C(=O)OCCn2c([N+](=O)[O-])cnc2C)c(OCCn2c([N+](=O)[O-])cnc2C)c1` was tested. Which inhibition [1] did it give?
A: 38.3%

Q: Which inhibition [1] does the source give for `Cc1ccc(C(=O)O)c(OCCn2c([N+](=O)[O-])cnc2C)c1` here?
A: inactive

Q: With `Cc1ncc([N+](=O)[O-])n1CCOC(=O)c1cc(I)ccc1OCCn1c([N+](=O)[O-])cnc1C` as the compound, how does the inhibition [1] read?
A: 78.7%

Q: `Cc1ncc([N+](=O)[O-])n1CCOC(=O)c1ccc(Cl)cc1OCCn1c([N+](=O)[O-])cnc1C` was tested. Which inhibition [1] did it give?
A: 82.2%

Q: Which IC50 [2] does the source give for `Cc1ncc([N+](=O)[O-])n1CCOC(=O)c1cc(Br)ccc1OCCn1c([N+](=O)[O-])cnc1C` here?
A: 26 µM

Q: And the inhibition [1]?
A: 93.9%

Q: For `Cc1ncc([N+](=O)[O-])n1CCOC(=O)c1cc(S(=O)(=O)O)ccc1OCCn1c([N+](=O)[O-])cnc1C`, which inhibition [1] is on record?
A: 61.2%

Q: Which inhibition [1] does the source give for `Cc1ccc(OCCn2c([N+](=O)[O-])cnc2C)c(C(=O)OCCn2c([N+](=O)[O-])cnc2C)c1` here?
A: 48.4%

Q: Which inhibition [1] does the source give for `Cc1ccc(S(=O)(=O)OCCn2c([N+](=O)[O-])cnc2C)cc1` here?
A: 78.1%
